# Experimental data from ChEMBL document CHEMBL4334447, “Discovery of 4-Aminoquinoline-3-carboxamide Derivatives as Potent Reversible Bruton's Tyrosine Kinase Inhibitors for the Treatment of Rheumatoid Arthritis” (J Med Chem, 2019).
# Legend:
# [1] = Stability in mouse plasma assessed as parent compound remaining at 1 uM measured after 2 hrs by LC-MS/MS analysis; format: ADME, cell-free; conditions: read-out: Stability
# Summary of the method: (§1)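 Compound at 1 µM initial concentration incubated 2 h at 37 °C in plasma. Quenched with 10 volumes of methanol containing internal standard, then centrifuged. Supernatant diluted with an equal volume of water and analysed by LC-MS/MS. Read-out is % parent remaining. Mean of three separate assays run in triplicate.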
# [2] = Oral bioavailability in Sprague-Dawley rat at 5 mg/kg by LC-MS/MS analysis; format: ADME, organism-based; conditions: in vivo
# Summary of the method: (§2)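 Male Sprague-Dawley rats (187-205 g, n=6 per route). IV group: 2 mg/kg by tail vein in 10% DMSO/90% PEG400, fed animals. Oral group: 5 mg/kg as a 0.5% methylcellulose suspension, fasted animals. Jugular cannula blood taken pre-dose and from 0.033 h (iv only) to 24 h. Plasma stored at -20 °C and analysed by LC-MS/MS.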
# Homo sapiens [3] = organism: Homo sapiens; assay: Selectivity ratio of IC50 for recombinant mouse full-length BLK V421E mutant to IC50 for inhibition of FAM-labeled peptide binding to full-length human N-terminal GST-tagged BTK (2 to 659 residues) expressed in baculovirus infected Sf21 insect cells
# Summary of the method: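 Ratio is BLK IC50 divided by BTK IC50. BLK: radiometric, 50 mM Tris pH 7.5, 0.1 mM EGTA, 0.1 mM Na3VO4, 0.1% mercaptoethanol, 0.1 mg/mL poly(Glu,Tyr) 4:1, 10 mM Mg acetate, [γ-33P]ATP, 40 min room temperature, phosphoric acid stop, filter-bound scintillation counting. BTK: off-chip mobility shift with FAM-peptide. Triplicates, ≥3 assays.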
# Homo sapiens [4] = organism: Homo sapiens; assay: Selectivity ratio of IC50 for recombinant human ITK (352 to 617 residues) to IC50 for inhibition of FAM-labeled peptide binding to full-length human N-terminal GST-tagged BTK (2 to 659 residues) expressed in baculovirus infected Sf21 insect cells
# Summary of the method: (§3)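 Ratio of kinase IC50 to BTK IC50. BTK measured by off-chip mobility shift: compound preincubated 10 min with BTK in 50 mM HEPES pH 7.5, 0.01% Brij-35, then FAM-labelled peptide and ATP added, 28 °C. Stopped with EDTA buffer; percent conversion fitted for IC50. Each panel kinase assayed in triplicate.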
# [5] = Toxicity in complete freund's adjuvant-induced DBA/1 mouse arthritis model assessed as effect on appetite at 10 mg/kg, po qd administered starting from 29 day post-CFA challenge and measured on day 29, 33, 36, 40 and 43; format: organism-based; conditions: in vivo, 696 h
# Summary of the method: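 CIA in male DBA/1 mice: intradermal bovine type II collagen in CFA on day 0, collagen II in IFA boost on day 20. Randomized on day 29 and given oral doses once daily (n=6 per group) alongside vehicle and naive groups. Body weights recorded over the study days.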
# [6] = Stability in human plasma assessed as parent compound remaining at 1 uM measured after 2 hrs by LC-MS/MS analysis; format: ADME, cell-free; conditions: read-out: Stability; summary of the method: as §1
# [7] = Stability in Sprague-Dawley rat plasma assessed as parent compound remaining at 1 uM measured after 2 hrs by LC-MS/MS analysis; format: ADME, cell-free; conditions: read-out: Stability; summary of the method: as §1
# Homo sapiens [8] = organism: Homo sapiens; assay: Selectivity ratio of IC50 for human full-length recombinant YES to IC50 for inhibition of FAM-labeled peptide binding to full-length human N-terminal GST-tagged BTK (2 to 659 residues) expressed in baculovirus infected Sf21 insect cells; summary of the method: as §3
# [9] = biological target: Epidermal growth factor receptor (Homo sapiens, UniProt P00533); assay: Inhibition of recombinant human GST-tagged EGFR cytoplasmic domain (668 to 1210 residues) expressed in baculovirus expression system using Z'-lyte-labelled tyr-4 peptide as substrate measured after 1 hr by FRET assay
# Chain of Epidermal growth factor receptor (P00533 whole entry, the tested form may be a part): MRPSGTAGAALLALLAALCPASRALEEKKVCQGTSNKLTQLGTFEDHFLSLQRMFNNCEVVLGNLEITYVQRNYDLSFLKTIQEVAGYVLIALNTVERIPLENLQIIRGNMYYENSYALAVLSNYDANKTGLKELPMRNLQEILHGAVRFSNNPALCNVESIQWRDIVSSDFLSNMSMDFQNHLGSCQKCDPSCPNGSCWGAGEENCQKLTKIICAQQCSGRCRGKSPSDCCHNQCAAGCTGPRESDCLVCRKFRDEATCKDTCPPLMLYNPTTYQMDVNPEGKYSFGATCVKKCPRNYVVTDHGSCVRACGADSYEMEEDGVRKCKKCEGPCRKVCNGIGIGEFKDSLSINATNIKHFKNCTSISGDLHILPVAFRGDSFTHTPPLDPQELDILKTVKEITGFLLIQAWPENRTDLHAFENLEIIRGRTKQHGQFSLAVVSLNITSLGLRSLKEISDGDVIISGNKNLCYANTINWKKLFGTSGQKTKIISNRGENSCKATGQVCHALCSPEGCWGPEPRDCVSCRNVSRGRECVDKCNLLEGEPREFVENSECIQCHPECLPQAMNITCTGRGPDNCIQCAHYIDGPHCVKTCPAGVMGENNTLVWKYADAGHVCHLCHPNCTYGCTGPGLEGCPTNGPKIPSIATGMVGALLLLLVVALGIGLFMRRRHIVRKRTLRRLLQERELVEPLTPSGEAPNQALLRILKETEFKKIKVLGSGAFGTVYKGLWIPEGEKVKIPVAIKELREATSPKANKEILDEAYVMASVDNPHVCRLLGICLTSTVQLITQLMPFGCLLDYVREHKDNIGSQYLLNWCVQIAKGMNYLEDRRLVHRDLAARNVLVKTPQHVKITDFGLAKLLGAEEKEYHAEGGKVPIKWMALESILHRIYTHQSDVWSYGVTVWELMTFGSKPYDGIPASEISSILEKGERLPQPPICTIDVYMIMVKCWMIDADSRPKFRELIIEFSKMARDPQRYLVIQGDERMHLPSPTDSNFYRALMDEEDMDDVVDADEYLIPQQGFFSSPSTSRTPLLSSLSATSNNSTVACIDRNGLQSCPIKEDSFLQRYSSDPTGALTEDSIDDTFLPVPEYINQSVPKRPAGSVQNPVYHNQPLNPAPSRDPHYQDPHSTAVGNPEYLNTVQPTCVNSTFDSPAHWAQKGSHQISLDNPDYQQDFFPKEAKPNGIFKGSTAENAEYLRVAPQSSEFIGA
# Summary of the method: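 Z'-LYTE kinase assay. Compounds tested as 3-fold serial dilutions in aqueous solution containing 4% DMSO. Fluorescence read at 400 nm excitation and 445/520 nm emission. IC50 is the mean of ≥3 assays in triplicate.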
# Homo sapiens [10] = organism: Homo sapiens; assay: Selectivity ratio of IC50 for recombinant human N-terminal GST-fused TEC catalytic domain (359 to 631 residues) expressed in baculovirus expression system to IC50 for inhibition of FAM-labeled peptide binding to full-length human N-terminal GST-tagged BTK (2 to 659 residues) expressed in baculovirus infected Sf21 insect cells; summary of the method: as §3
# [11] = biological target: Tyrosine-protein kinase Yes (Homo sapiens, UniProt P07947); assay: Inhibition of human full-length recombinant YES using poly(Glu, Tyr) 4:1 as substrate measured after 40 mins in presence of [gamma-33P]-ATP by scintillation counting analysis
# Chain of Tyrosine-protein kinase Yes (P07947 whole entry): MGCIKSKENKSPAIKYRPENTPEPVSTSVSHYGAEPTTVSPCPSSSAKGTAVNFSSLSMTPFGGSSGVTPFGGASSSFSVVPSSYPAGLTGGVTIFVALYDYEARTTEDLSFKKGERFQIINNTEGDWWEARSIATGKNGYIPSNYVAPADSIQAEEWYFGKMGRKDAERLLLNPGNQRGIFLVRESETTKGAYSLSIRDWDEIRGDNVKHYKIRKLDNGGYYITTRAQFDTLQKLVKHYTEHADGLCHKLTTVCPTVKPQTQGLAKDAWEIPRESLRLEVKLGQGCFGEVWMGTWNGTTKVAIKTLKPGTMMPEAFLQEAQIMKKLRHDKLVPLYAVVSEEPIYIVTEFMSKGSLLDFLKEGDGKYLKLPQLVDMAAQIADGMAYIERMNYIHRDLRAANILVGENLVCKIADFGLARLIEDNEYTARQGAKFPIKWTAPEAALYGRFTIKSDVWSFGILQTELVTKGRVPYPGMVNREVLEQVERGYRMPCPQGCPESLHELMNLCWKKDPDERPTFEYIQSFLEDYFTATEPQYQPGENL
# Summary of the method: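 Started with Mg/ATP at room temperature; 40 min incubation. Stopped with 0.5% phosphoric acid, spotted onto Filtermat A, washed, scintillation counted. Mean of ≥3 assays in triplicate.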
# Homo sapiens [12] = organism: Homo sapiens; assay: Selectivity ratio of IC50 for recombinant full-length human SRC to IC50 for inhibition of FAM-labeled peptide binding to full-length human N-terminal GST-tagged BTK (2 to 659 residues) expressed in baculovirus infected Sf21 insect cells; summary of the method: as §3
# [13] = Half life in Sprague-Dawley rat at 2 mg/kg, iv by LC-MS/MS analysis; format: ADME, organism-based; conditions: in vivo; summary of the method: as §2
# [14] = Kinetic aqueous solubility of the compound in pH 7.4 phosphate buffered saline incubated for 24 hrs under shaking condition by HPLC analysis; format: physicochemical; conditions: read-out: Kinetic_solubility
# Summary of the method: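 Dry powder shaken 24 h at 25 °C in 0.1 M phosphate buffer, pH 7.4, then filtered through a 0.45 µm membrane. Concentration determined by HPLC against a standard of the compound in DMSO. Mean of three separate assays in triplicate.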
smiles,measurement,setting,value
COc1cc2cn[nH]c2cc1-c1ccc(F)c2c(N)c(C(N)=O)cnc12,"remaining at 2 h, 1 µM",[1],98%
same,bioavailability,[2],25%
same,Ratio IC50,Homo sapiens [3],28
same,Ratio IC50,Homo sapiens [4],58
same,Activity,[5],Non-Toxic
same,"remaining at 2 h, 1 µM",[6],93%
same,"remaining at 2 h, 1 µM",[7],96%
same,Ratio IC50,Homo sapiens [8],> 1000
same,IC50,[9],> 2 µM
same,Ratio IC50,Homo sapiens [10],43
same,IC50,[11],> 10 µM
same,Ratio IC50,Homo sapiens [12],170
same,half-life,[13],1.2 h
same,solubility kinetic at 24 h,[14],7.3 µg/mL
